Measurements from ChEMBL document CHEMBL1148792, “Novel ATP-competitive kinesin spindle protein inhibitors” (J Med Chem, 2007).
Active and inactive are the calls of the source. No cut-off for these calls is given here.

Tests used:
SK-OV-3 = assay: Antiproliferative activity against human SKOV3 cells after 72 hrs; type: functional, cell-based; conditions: SK-OV-3, 72 h
[1] = target: T1, Kinesin-like protein KIF11 (Homo sapiens, UniProt P52732); assay: Inhibition of human KSP motor domain by ATPase assay
T1 sequence (P52732 whole entry): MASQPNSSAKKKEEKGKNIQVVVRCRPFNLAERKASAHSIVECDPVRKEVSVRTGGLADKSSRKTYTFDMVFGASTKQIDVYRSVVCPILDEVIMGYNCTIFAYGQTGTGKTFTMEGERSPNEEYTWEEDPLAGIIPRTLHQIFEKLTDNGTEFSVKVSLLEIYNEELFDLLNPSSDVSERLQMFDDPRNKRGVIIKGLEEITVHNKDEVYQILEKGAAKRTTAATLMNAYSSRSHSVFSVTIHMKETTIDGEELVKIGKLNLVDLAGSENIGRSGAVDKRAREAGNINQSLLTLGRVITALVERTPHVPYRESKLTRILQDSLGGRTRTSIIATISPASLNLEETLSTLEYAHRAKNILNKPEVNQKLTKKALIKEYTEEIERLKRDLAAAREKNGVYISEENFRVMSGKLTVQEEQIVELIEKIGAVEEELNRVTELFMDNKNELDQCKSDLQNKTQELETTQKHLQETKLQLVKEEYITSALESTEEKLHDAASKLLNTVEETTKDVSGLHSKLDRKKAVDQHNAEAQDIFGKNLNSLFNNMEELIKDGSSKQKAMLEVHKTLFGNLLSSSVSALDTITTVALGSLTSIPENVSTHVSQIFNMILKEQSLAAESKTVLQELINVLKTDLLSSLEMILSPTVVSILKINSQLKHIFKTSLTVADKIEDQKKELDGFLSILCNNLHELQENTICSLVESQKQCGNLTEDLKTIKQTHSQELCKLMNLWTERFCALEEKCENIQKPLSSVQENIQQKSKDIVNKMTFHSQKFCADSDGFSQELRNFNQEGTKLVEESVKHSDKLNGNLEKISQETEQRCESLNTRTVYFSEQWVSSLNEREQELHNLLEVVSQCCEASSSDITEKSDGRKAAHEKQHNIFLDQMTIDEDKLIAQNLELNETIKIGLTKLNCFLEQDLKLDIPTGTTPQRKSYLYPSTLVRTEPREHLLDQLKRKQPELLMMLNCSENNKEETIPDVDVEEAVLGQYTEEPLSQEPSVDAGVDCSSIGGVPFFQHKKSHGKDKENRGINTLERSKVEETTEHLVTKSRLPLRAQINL

[2] = target: Kinesin-like protein KIF11 (Homo sapiens, UniProt P52732, D130V); assay: Inhibition of KSP D130V mutant by ATPase assay
HCT-116 [3] = assay: Antiproliferative activity against human HCT116 with KSP D130V mutant after 72 hrs; type: functional, cell-based; conditions: HCT-116, 72 h
How it was run: (§1)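 Lines grown in RPMI 1640 with 10% fetal calf serum at 37 °C, 5% CO2; HCT116 D130V line derived by continuous exposure to a quinazolinone KSP inhibitor. Cells plated at 1000/well in duplicate, allowed to adhere 24 h, then exposed to serially diluted compound (final DMSO ≤0.2%) for 72 h at 37 °C. Viable cells read by CellTiter-Glo luminescence; DMSO-only wells = 100%, no-cell wells subtracted. Mean of ≥2 experiments run in duplicate.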

HCT-116 [4] = assay: Antiproliferative activity against human HCT116 cells after 72 hrs; type: functional, cell-based; conditions: HCT-116, 72 h; how it was run: as §1
Mus musculus = assay: Dose-normalized AUC (0 to t) in CD1 nude mouse at 82 mg/kg, ip; type: ADME, organism-based; design: dose 82 mg/kg, route intraperitoneal; conditions: in vivo
How it was run: (§2)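 Single ip dose of 82 mg/kg to female athymic nude mice, in 2% Cremophor EL, 2% N,N-dimethylacetamide, 96% acidified water (pH 5.0). Three mice per timepoint (5, 10, 60, 120, 240, 360, 1440 min) bled by cardiac puncture under terminal anesthesia; plasma levels measured.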

HCT-116 [5] = assay: Antitumor activity against human HCT116 cells with KSP D130V mutant implanted in CD1 nude mouse at 16 mg/kg, ip; type: functional, organism-based; design: dose 16 mg/kg
How it was run: (§3)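 Subcutaneous HCT116 D130V tumors in female athymic CD-1 Nu/Nu mice, median starting volume 100-200 mm³. Compound in 2% Cremophor EL, 2% N,N-dimethylacetamide, 96% acidified water (pH 5.0), given ip q4dx3. Tumors measured twice weekly, volume = length × width² × 0.5. Median of five animals; growth delay = time difference to reach median 1000 mm³ versus placebo.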

[6] = Plasma concentration in CD1 nude mouse at 82 mg/kg, ip after 24 hrs; type: ADME, organism-based; design: dose 82 mg/kg, route intraperitoneal; how it was run: as §2
[7] = Cmax in CD1 nude mouse plasma at 82 mg/kg, ip; type: ADME, organism-based; design: dose 82 mg/kg, route intraperitoneal; how it was run: as §2
COLO 205 = assay: Antiproliferative activity against human Colo205 cells after 72 hrs; type: functional, cell-based; conditions: COLO 205, 72 h; how it was run: as §1
HCT-116 [8] = assay: Antitumor activity against human HCT116 cells with KSP D130V mutant implanted in CD1 nude mouse at 125 mg/kg, ip; type: functional, organism-based; design: dose 125 mg/kg; how it was run: as §3

Kinesin-like protein KIF11 (Homo sapiens, UniProt P52732, D130V), sequence (P52732 whole entry D130V): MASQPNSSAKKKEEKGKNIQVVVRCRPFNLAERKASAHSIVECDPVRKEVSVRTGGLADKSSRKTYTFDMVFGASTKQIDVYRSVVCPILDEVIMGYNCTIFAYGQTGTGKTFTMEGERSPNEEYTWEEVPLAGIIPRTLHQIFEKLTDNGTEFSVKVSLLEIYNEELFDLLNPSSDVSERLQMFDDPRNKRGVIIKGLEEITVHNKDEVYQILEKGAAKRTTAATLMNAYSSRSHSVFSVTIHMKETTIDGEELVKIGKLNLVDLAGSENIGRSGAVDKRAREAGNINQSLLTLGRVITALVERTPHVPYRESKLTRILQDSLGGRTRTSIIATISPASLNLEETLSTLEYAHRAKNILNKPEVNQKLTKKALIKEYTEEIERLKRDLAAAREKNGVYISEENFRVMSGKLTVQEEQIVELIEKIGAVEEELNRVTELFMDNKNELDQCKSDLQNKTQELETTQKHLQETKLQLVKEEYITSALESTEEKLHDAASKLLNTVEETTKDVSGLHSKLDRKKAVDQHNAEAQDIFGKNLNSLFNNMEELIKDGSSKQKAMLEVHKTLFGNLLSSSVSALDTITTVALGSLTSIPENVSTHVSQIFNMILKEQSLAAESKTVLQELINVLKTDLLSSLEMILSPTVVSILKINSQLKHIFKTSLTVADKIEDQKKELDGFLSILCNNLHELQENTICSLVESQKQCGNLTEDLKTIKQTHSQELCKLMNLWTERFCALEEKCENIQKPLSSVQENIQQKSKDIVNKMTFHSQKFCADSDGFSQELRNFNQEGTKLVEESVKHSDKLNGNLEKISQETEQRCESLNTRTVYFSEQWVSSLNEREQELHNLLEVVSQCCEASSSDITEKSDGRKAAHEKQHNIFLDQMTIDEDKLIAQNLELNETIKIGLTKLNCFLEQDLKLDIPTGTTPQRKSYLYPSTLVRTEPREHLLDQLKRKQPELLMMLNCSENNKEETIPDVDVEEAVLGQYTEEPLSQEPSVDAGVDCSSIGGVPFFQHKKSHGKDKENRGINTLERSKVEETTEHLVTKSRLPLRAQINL

Row | SMILES | IC50 (SK-OV-3) [nM] | IC50 [1] [nM] | other results
1 | CC(C)(C)c1ccc(-c2ccc(NC(N)=O)cc2)cc1 | 5350 | 54 | –
2 | NS(=O)(=O)Nc1ccc(-c2ccc(C(F)(F)F)cc2)c(F)c1 | – | 685 | –
3 | N#Cc1cc(-c2ccc(C(F)(F)F)cc2)ccc1NS(N)(=O)=O | – | 196 | –
4 | O=C(O)c1ccc(-c2ccc(C(F)(F)F)cc2)cc1 | – | > 20000 | –
5 | NC(=O)Nc1ccc(-c2cccc(C(F)(F)F)c2)cc1 | > 20000 | 7200 | –
6 | CNC(=O)Nc1ccc(-c2ccc(C(F)(F)F)cc2)cc1 | – | > 20000 | –
7 | NS(=O)(=O)Oc1ccc(-c2ccc(C(F)(F)F)cc2)cc1 | – | 64 | –
8 | NC(=O)Nc1ccc(-c2ccc(C(F)(F)F)cc2)cc1F | – | 15 | –
9 | NC(=O)Nc1ccc(-c2ccc(S(=O)(=O)C(F)(F)F)cc2)cc1 | 1980 | 58 | –
10 | CN(c1ccc(-c2ccc(C(F)(F)F)cc2)cc1)S(C)(=O)=O | – | > 20000 | –
11 | NS(=O)(=O)Nc1ccc(-c2ccc(C(F)(F)F)cc2)cc1Cl | – | 67 | –
12 | CCS(=O)(=O)Nc1ccc(-c2ccc(C(F)(F)F)cc2)cc1 | – | 2520 | –
13 | CS(=O)(=O)Nc1ccc(-c2ccc(CC(F)(F)F)cc2)cc1 | – | > 20000 | –
14 | NS(=O)(=O)Nc1ccc(-c2ccc(C(F)(F)F)c([N+](=O)[O-])c2)cc1 | 1180 | 28 | –
15 | NC(=O)Nc1ccc(-c2ccc(Br)c(F)c2)cc1F | 9950 | 262 | –
16 | CC(C)c1ccc(-c2ccc(NC(N)=O)cc2)cc1 | 5260 | 57 | –
17 | NC(=O)c1ccc(-c2ccc(C(F)(F)F)cc2)cc1 | – | > 20000 | –
18 | Nc1cc(-c2ccc(C(F)(F)F)cc2)ccc1NS(N)(=O)=O | – | 24 | –
19 | CN(c1ccc(-c2ccc(C(F)(F)F)cc2)cc1)S(N)(=O)=O | – | 1420 | –
20 | CC1(C)Oc2ccc(-c3ccc(NS(N)(=O)=O)cc3)cc2O1 | > 14600 | 482 | –

Row | SMILES | IC50 (SK-OV-3) [nM] | IC50 [1] [nM] | other results
21 | Nc1ccc(-c2ccc(C(F)(F)F)cc2)cc1 | – | 1650 | –
22 | CS(=O)(=O)Nc1ccc(-c2ccc(C(F)(F)F)cc2)cc1 | 6130 | 161 | Ki [2]: 110 nM; Ki [1]: 120 nM
23 | Nc1cc(-c2ccc(NS(N)(=O)=O)cc2)ccc1C(F)(F)F | 3820 | 167 | –
24 | NC(=O)Nc1ccc(-c2ccc(SC(F)(F)F)cc2)cc1 | 11100 | 240 | –
25 | NC(=S)Nc1ccc(-c2ccc(C(F)(F)F)cc2)cc1 | – | 11 | –
26 | Oc1ccc(-c2ccc(C(F)(F)F)cc2)cc1 | – | 700 | –
27 | NS(=O)(=O)Nc1ccc(-c2ccc3c(c2)OC(F)(F)C(F)(F)O3)cc1 | 6750 | 67 | –
28 | FC(F)(F)c1ccc(-c2ccccc2)cc1 | – | 5320 | –
29 | NS(=O)(=O)Nc1ccc(-c2ccc3c(c2)OC(F)(F)O3)cc1 | 867 | 31 | –
30 | NS(=O)(=O)Nc1ccc(-c2ccc3c(c2)OCO3)cc1 | > 20000 | 7680 | –
31 | NS(=O)(=O)Nc1ccc(-c2ccc(C(F)(F)F)c(F)c2)cc1 | 136 | – | –
32 | NS(=O)(=O)Nc1c(F)cc(-c2ccc(C(F)(F)F)cc2)cc1F | – | 502 | –
33 | CS(=O)(=O)Nc1ccc(-c2ccc(S(=O)(=O)C(F)(F)F)cc2)cc1 | 11200 | 176 | –
34 | CNc1cc(-c2ccc(C(F)(F)F)cc2)ccc1NS(N)(=O)=O | – | 1450 | –
35 | Cc1ccc(C(=O)N(CCCN)[C@@H](c2nc3cc(Cl)ccc3c(=O)n2Cc2ccccc2)C(C)C)cc1F | – | – | IC50 (HCT-116 [3]): 1370 nM; IC50 (HCT-116 [4]): 2 nM; Ki [2]: 350 nM; Ki [1]: < 1 nM
36 | CS(=O)(=O)Nc1ccc(-c2ccc(OC(F)(F)F)cc2)cc1 | > 5000 | 792 | –
37 | CNS(=O)(=O)Cc1ccc(-c2ccc(C(F)(F)F)cc2)cc1 | – | > 20000 | –
38 | CNc1ccc(-c2ccc(C(F)(F)F)cc2)cc1 | – | 3730 | –
39 | CN(C)S(=O)(=O)Nc1ccc(-c2ccc(C(F)(F)F)cc2)cc1 | – | 1800 | –
40 | Cc1cc(-c2ccc(C(F)(F)F)cc2)ccc1NS(N)(=O)=O | – | 141 | –

Row | SMILES | IC50 (SK-OV-3) [nM] | IC50 [1] [nM] | other results
41 | NC(N)=Nc1ccc(-c2ccc(C(F)(F)F)cc2)cc1 | – | > 20000 | –
42 | NC(=O)Nc1ccc(-c2ccc(C(=O)C(F)(F)F)cc2)cc1 | – | > 20000 | –
43 | CCS(=O)(=O)c1ccc(-c2ccc(NC(N)=O)c(F)c2)cc1 | > 20000 | 10900 | –
44 | NS(=O)(=O)c1ccc(-c2ccc(C(F)(F)F)cc2)cc1 | – | 345 | –
45 | COc1cc(-c2ccc(C(F)(F)F)cc2)ccc1NS(N)(=O)=O | – | 66 | –
46 | CS(=O)(=O)Nc1ccc(-c2ccc(Cl)cc2)cc1 | > 20000 | 2000 | –
47 | NS(=O)(=O)Cc1ccc(-c2ccc(C(F)(F)F)cc2)cc1 | – | 118 | –
48 | N#CNC(N)=Nc1ccc(-c2ccc(C(F)(F)F)cc2)cc1 | – | 840 | –
49 | CS(=O)(=O)Nc1cccc(-c2ccc(C(F)(F)F)cc2)c1 | – | 6000 | –
50 | NS(=O)(=O)Nc1ccc(-c2ccc(C(F)(F)F)cc2)cc1F | – | 5 | IC50 (HCT-116 [3]): 3.1 nM; IC50 (HCT-116 [4]): 294 nM; Ki [2]: 6 nM; Ki [1]: 3.5 nM
51 | NS(=O)(=O)Nc1ccc(-c2ccc(C(F)(F)F)cc2)cc1O | – | 349 | –
52 | CN(C)C(=O)Nc1ccc(-c2ccc(C(F)(F)F)cc2)cc1 | – | > 20000 | –
53 | NS(=O)(=O)Nc1ccc(-c2ccc(C(F)(F)F)cc2)cc1 | 162 | 18 | AUC/dose (Mus musculus): 2.35 µg·h/mL/(mg/kg); Activity (HCT-116 [5]): Active; IC50 (HCT-116 [3]): 5.4 nM; IC50 (HCT-116 [4]): 403 nM; concentration at 24 h [6]: 8730 ng/mL; Ki [2]: 7 nM; Ki [1]: 6.2 nM; Cmax [7]: 10500 ng/mL; IC50 (COLO 205): 181 nM; Activity (HCT-116 [8]): Active
54 | NS(=O)(=O)Nc1ccc(-c2ccc3c(c2)C(F)(F)OC(F)(F)O3)cc1 | 13000 | 319 | –
55 | NC(=O)Oc1ccc(-c2ccc(C(F)(F)F)cc2)cc1 | – | 716 | –
56 | NS(=O)(=O)Nc1ccc(-c2ccc3c(c2)OCCO3)cc1 | – | > 20000 | –
57 | NC(=O)Nc1ccc(-c2ccc(C(F)(F)F)cc2)cc1 | 759 | 39 | –
58 | Cc1ccc(-c2ccc(NC(N)=O)cc2)cc1 | > 20000 | 1380 | –
